Experimental data as given in ChEMBL document CHEMBL1806466, “2-Amino-4-methyl-5-phenylethyl substituted-7-N-benzyl-pyrrolo[2,3-d]pyrimidines as novel antitumor antimitotic agents that also reverse tumor resistance” (Bioorg Med Chem, 2011).

Experiments:
HT-29 = assay: Antitumor activity against human HT-29 cells after 48 hrs by sulforhodamine B assay; assay type: functional; settings: HT-29, 48 h
Summary of the method: (§1)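 NCI-60 screen, adherent lines: grown in RPMI 1640 with 5% FBS and 2 mM L-glutamine. Seeded at 5,000–40,000 cells/well by doubling time and preincubated 24 h at 37 °C, 5% CO2, with time-zero plates TCA-fixed. Five concentrations (10-fold or half-log) given for 48 h. Fixed with cold TCA (10% final), then SRB-stained and read at A515. GI50 is 50% reduction of net protein increase versus control.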

MOLT-4 = assay: Antitumor activity against human MOLT4 cells after 48 hrs by sulforhodamine B assay; assay type: functional; settings: MOLT-4, 48 h
Summary of the method: (§2)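 NCI-60 screen, suspension lines: grown in RPMI 1640 with 5% FBS and 2 mM L-glutamine. Seeded at 5,000–40,000 cells/well and preincubated 24 h at 37 °C, 5% CO2, with time-zero plates fixed. Five concentrations (10-fold or half-log) given for 48 h. Settled cells fixed with 80% TCA (16% final), then SRB-stained and read at 515 nm. GI50 is from the net growth relative to time zero and control.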

HCC 2998 = assay: Antitumor activity against human HCC2998 cells after 48 hrs by sulforhodamine B assay; assay type: functional; settings: HCC 2998, 48 h; summary of the method: as §1
UO-31 = assay: Antitumor activity against human UO31 cells after 48 hrs by sulforhodamine B assay; assay type: functional; settings: UO-31, 48 h
Summary of the method: (§3)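 NCI-60 panel lines grown in RPMI 1640 with 5% FBS and 2 mM L-glutamine. Cells plated at 5,000–40,000/well by doubling time, given 24 h before drug, then exposed to five concentrations for 48 h at 37 °C. Time-zero plates fixed with TCA. Cells fixed with TCA, stained with 0.4% SRB, read at 515 nm. GI50 = 50% reduction in net protein increase versus control.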

CAKI-1 = assay: Antitumor activity against human Caki1 cells after 48 hrs by sulforhodamine B assay; assay type: functional; settings: CAKI-1, 48 h; summary of the method: as §1
SK-MEL-28 = assay: Antitumor activity against human SK-MEL-28 cells after 48 hrs by sulforhodamine B assay; assay type: functional; settings: SK-MEL-28, 48 h; summary of the method: as §1
Hs-578T = assay: Antitumor activity against human Hs578T cells after 48 hrs by sulforhodamine B assay; assay type: functional; summary of the method: as §1
NCI-H23 = assay: Antitumor activity against human NCI-H23 cells after 48 hrs by sulforhodamine B assay; assay type: functional; settings: NCI-H23, 48 h; summary of the method: as §1
COLO 205 = assay: Antitumor activity against human COLO205 cells after 48 hrs by sulforhodamine B assay; assay type: functional; settings: COLO 205, 48 h; summary of the method: as §1
NCI-H460 = assay: Antitumor activity against human NCI-H460 cells after 48 hrs by sulforhodamine B assay; assay type: functional; settings: NCI-H460, 48 h; summary of the method: as §1
SK-MEL-5 = assay: Antitumor activity against human SK-MEL-5 cells after 48 hrs by sulforhodamine B assay; assay type: functional; settings: SK-MEL-5, 48 h; summary of the method: as §1
MCF7 [1] = assay: Resistance factor, ratio of IC50 for drug-resistant […] human NCI/ADR cells expressing Pgp in absence of vinblastin to IC50 for drug-sensitive human MCF7 cells in presence of 50 nM vinblastin; assay type: functional
MCF7 [2] = assay: Antitumor activity against human MCF7 cells after 48 hrs by sulforhodamine B assay; assay type: functional; settings: MCF7, 48 h; summary of the method: as §1
OVCAR-5 = assay: Antitumor activity against human OVCAR5 cells after 48 hrs by sulforhodamine B assay; assay type: functional; settings: OVCAR-5, 48 h; summary of the method: as §1
RPMI-8226 = assay: Antitumor activity against human RPMI8226 cells after 48 hrs by sulforhodamine B assay; assay type: functional; settings: RPMI-8226, 48 h; summary of the method: as §2
SK-OV-3 = assay: Antitumor activity against human SKOV3 cells after 48 hrs by sulforhodamine B assay; assay type: functional; settings: SK-OV-3, 48 h; summary of the method: as §1
SK-MEL-2 = assay: Antitumor activity against human SK-MEL-2 cells after 48 hrs by sulforhodamine B assay; assay type: functional; settings: SK-MEL-2, 48 h; summary of the method: as §1
U-251 = assay: Antitumor activity against human U251 cells after 48 hrs by sulforhodamine B assay; assay type: functional; settings: U-251, 48 h; summary of the method: as §3
[3] = Cytotoxic activity against Pgp-deficient human MCF7/VP cells expressing MRP1 after 48 hrs by sulforhodamine B assay; assay type: functional, cell-based
Summary of the method: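 Cells plated at ~15% confluency and allowed 24 h to attach, then exposed to varying test concentrations for 48 h. Survival by SRB binding, reported as % decrease in binding versus ethanol solvent controls, mean of three wells. For NCI/ADR, exposure with 0 or 50 nM vinblastine; for MCF-7/VP, with 0 or 1 nM vincristine.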

HOP-92 = assay: Antitumor activity against human HOP92 cells after 48 hrs by sulforhodamine B assay; assay type: functional; settings: HOP-92, 48 h; summary of the method: as §1
SNB-75 = assay: Antitumor activity against human SNB75 cells after 48 hrs by sulforhodamine B assay; assay type: functional; settings: SNB-75, 48 h; summary of the method: as §1
DU-145 = assay: Antitumor activity against human DU145 cells after 48 hrs by sulforhodamine B assay; assay type: functional; settings: DU-145, 48 h; summary of the method: as §1
SR = assay: Antitumor activity against human SR cells after 48 hrs by sulforhodamine B assay; assay type: functional; summary of the method: as §2
NCI-H522 = assay: Antitumor activity against human NCI-H522 cells after 48 hrs by sulforhodamine B assay; assay type: functional; settings: NCI-H522, 48 h; summary of the method: as §1
SF-295 = assay: Antitumor activity against human SF295 cells after 48 hrs by sulforhodamine B assay; assay type: functional; settings: SF-295, 48 h; summary of the method: as §1
UACC-257 = assay: Antitumor activity against human UACC257 cells after 48 hrs by sulforhodamine B assay; assay type: functional; settings: UACC-257, 48 h; summary of the method: as §3
MCF7 [4] = assay: Cytotoxic activity against drug-sensitive Pgp-, MRP1-deficient human MCF7 cells after 48 hrs by sulforhodamine B assay; settings: MCF7, 48 h
KM12 = assay: Antitumor activity against human KM12 cells after 48 hrs by sulforhodamine B assay; assay type: functional; settings: KM12, 48 h; summary of the method: as §1
EKVX = assay: Antitumor activity against human EKVX cells after 48 hrs by sulforhodamine B assay; assay type: functional; summary of the method: as §1
OVCAR-4 = assay: Antitumor activity against human OVCAR4 cells after 48 hrs by sulforhodamine B assay; assay type: functional; settings: OVCAR-4, 48 h; summary of the method: as §1
A498 = assay: Antitumor activity against human A498 cells after 48 hrs by sulforhodamine B assay; assay type: functional; settings: A498, 48 h; summary of the method: as §1
ACHN = assay: Antitumor activity against human ACHN cells after 48 hrs by sulforhodamine B assay; assay type: functional; summary of the method: as §1
SNB-19 = assay: Antitumor activity against human SNB19 cells after 48 hrs by sulforhodamine B assay; assay type: functional; settings: SNB-19, 48 h; summary of the method: as §1
Malme-3M = assay: Antitumor activity against human MALME-3M cells after 48 hrs by sulforhodamine B assay; assay type: functional; summary of the method: as §1
MDA-MB-468 = assay: Antitumor activity against human MDA-MB-468 cells after 48 hrs by sulforhodamine B assay; assay type: functional; settings: MDA-MB-468, 48 h; summary of the method: as §1
HOP-62 = assay: Antitumor activity against human HOP62 cells after 48 hrs by sulforhodamine B assay; assay type: functional; settings: HOP-62, 48 h; summary of the method: as §1
OVCAR-3 = assay: Antitumor activity against human OVCAR3 cells after 48 hrs by sulforhodamine B assay; assay type: functional; settings: OVCAR-3, 48 h; summary of the method: as §1
PC-3 = assay: Antitumor activity against human PC3 cells after 48 hrs by sulforhodamine B assay; assay type: functional; settings: PC-3, 48 h; summary of the method: as §1

COc1cc(CCc2cn(Cc3ccccc3)c3nc(N)nc(C)c23)c(OC)c(OC)c1OC
GI50 (HT-29): 3.6 µM
GI50 (MOLT-4): 3.96 µM
GI50 (HCC 2998): 5.89 µM
GI50 (UO-31): 5.37 µM
GI50 (CAKI-1): 2.5 µM
GI50 (SK-MEL-28): 4.05 µM
GI50 (Hs-578T): 2.46 µM
GI50 (NCI-H23): 3.61 µM
GI50 (COLO 205): 2.8 µM
GI50 (NCI-H460): 2.81 µM
GI50 (SK-MEL-5): 1.46 µM
Ratio IC50 (MCF7 [1]): 0.29
GI50 (MCF7 [2]): 1.05 µM
GI50 (OVCAR-5): 11.9 µM
GI50 (RPMI-8226): 1.69 µM
GI50 (SK-OV-3): 2.98 µM
GI50 (SK-MEL-2): 5.09 µM
GI50 (U-251): 3.93 µM
IC50 [3]: 9 µM
GI50 (HOP-92): 1.39 µM
GI50 (SNB-75): 2.25 µM
GI50 (DU-145): 2.5 µM
GI50 (SR): 2.35 µM
GI50 (NCI-H522): 6.05 µM
GI50 (SF-295): 1.39 µM
GI50 (UACC-257): 10.4 µM
IC50 (MCF7 [4]): 24 µM
GI50 (KM12): 3.33 µM
GI50 (EKVX): 7.73 µM
GI50 (OVCAR-4): 8.83 µM
GI50 (A498): 2.25 µM
GI50 (ACHN): 9.36 µM
GI50 (SNB-19): 4.68 µM
GI50 (Malme-3M): 10.4 µM
GI50 (MDA-MB-468): 2.82 µM
GI50 (HOP-62): 3.96 µM
GI50 (OVCAR-3): 1.2 µM
GI50 (PC-3): 3.08 µM
